Calls of active or inactive are those of the source. The rule behind the calls is not given here.
How the values were obtained:
[1] = test system: SH-SY5Y; experiment: Neuroprotective activity against rotenone/oligomycin-induced oxidative stress in human SH-SY5Y cells assessed as protection against cell death at 1 uM incubated for 20 to 24 hrs by MTT assay relative to control; details: time 20-24 hrs
[2] = test system: SH-SY5Y; experiment: Neuroprotective activity against cytostatin-induced cytotoxicity in human SH-SY5Y cells assessed as protection against cell death at 1 uM […] by MTT assay relative to control; type: functional
[3] = test system: Cortical neurone; experiment: Neuroprotective activity against glutamate-induced excitotoxicity in rat cortical neurons assessed as protection against cell damage at 1 uM preincubated with compound for 24 hrs followed by glutamate addition and measured after 20 hrs by MTT assay relative to control; type: functional; details: time 44 hrs
[4] = test system: SH-SY5Y; experiment: Neuroprotective activity against okadaic acid-induced cytotoxicity in human SH-SY5Y cells assessed as protection against cell death at 1 uM incubated for 24 hrs by MTT assay relative to control; type: functional
Method in brief: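 SH-SY5Y cells were pre-incubated 24 h with compound at 1 μM, then co-incubated with okadaic acid 20 nM for 20 h. Viability was read by MTT reduction. Results are % protection relative to okadaic acid-treated cells without compound, as mean ± SEM of at least 4 independent experiments.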

[5] = test system: SH-SY5Y; experiment: Activation of PP2A in human SH-SY5Y cells assessed as restoration of cytostatin-induced phosphatase activity inhibition at 1 uM preincubated with compound for 24 hrs followed by okadaic acid addition and measured after 18 hrs by pNPP method; type: cell-based; details: filed as activator, time 42.0 hrs, in the assay text read “followed by cytostatin addition” for “followed by okadaic acid addition”
Method in brief: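 Cells were SH-SY5Y (70000/well), preincubated 24 h with compound, then given cytostatin 2 μM plus compound 1 μM for 18 h; pNPP-measured phosphatase activity normalized to untreated control; mean ± SEM, at least 3 independent experiments.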

[6] = test system: SH-SY5Y; experiment: Activation of PP2A in human SH-SY5Y cells assessed as restoration of okadaic acid-induced phosphatase activity inhibition at 1 uM preincubated with compound for 24 hrs followed by okadaic acid addition and measured after 18 hrs by pNPP method; type: cell-based; details: time 42.0 hrs
Method in brief: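 SH-SY5Y cells (MEM/F12, 10% FBS, 70000 cells/well) preincubated 24 h with compound, then exposed to OA 15 nM plus compound 1 μM for 18 h; phosphatase activity by pNPP method, normalized to untreated control; mean ± SEM, at least 4 independent experiments.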

[7] = target: Glycogen synthase kinase-3 beta (Homo sapiens) (UniProt P49841); experiment: Inhibition of okadaic-acid induced GSK-3beta hyperphosphorylation at Ser9 residue in human SH-SY5Y cells at 0.1 uM preincubated with compound for 24 hrs followed by okadaic acid addition and measured after 20 hrs by Western blot analysis; type: cell-based; details: time 44.0 hrs
Method in brief: (§1)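 After 24 h preincubation with compound 0.1 μM, SH-SY5Y cells incubated 20 h with OA 20 nM plus compound; western blot for pTau (Ser202/Thr205) and pGSK-3β (Ser9); mean ± SEM of at least 3 independent experiments.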

[8] = Permeability of the compound in porcine brain by spectrophotometry based PAMPA-BBB assay; details: pig
[9] = test system: HEK293T; experiment: Activation of GFP-tagged PP2A-B55alpha (unknown origin) transfected in HEK293T cells using K-R-pT-I-R-R peptide as substrate assessed as recovery of OA-induced PP2A inhibition by measuring increase in substrate phospho hydrolysis at 1 uM measured at 15 to 30 mins by Malachite green method; type: cell-based; details: Homo sapiens, filed as activator, time 15-30 min
[10] = target: Microtubule-associated protein tau (Homo sapiens) (UniProt P10636); experiment: Inhibition of okadaic-acid induced tau hyperphosphorylation at Ser202/Thr205 residues in human SH-SY5Y cells at 0.1 uM preincubated with compound for 24 hrs followed by okadaic acid addition and measured after 20 hrs by Western blot analysis; type: cell-based; details: time 44.0 hrs
Method in brief: as §1

[11] = test system: HEK293T; experiment: Activation of GFP-tagged PP2A-B56alpha (unknown origin) transfected in HEK293T cells using K-R-pT-I-R-R peptide as substrate assessed as recovery of OA-induced PP2A inhibition by measuring increase in substrate phospho hydrolysis at 1 uM measured at 15 to 30 mins by Malachite green method; type: cell-based; details: Homo sapiens, filed as activator, time 15-30 min
[12] = test system: Mus musculus; experiment: Cognitive enhancing effect in LPS-induced mouse model of cognitive impairment assessed as fold change in time exploring the new object at 10 mg/ml, ip by object recognition test; type: functional
Method in brief: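 Mice injected i.p. with LPS 1 mg/mL and co-injected i.p. with compound 10 mg/mL; object recognition test: day 1 arena familiarization, day 2 two identical objects, day 3 one replaced by an object differing in shape and size; exploration recorded 10 min; new vs old object exploration time compared; mean ± SEM.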

Sequence of Glycogen synthase kinase-3 beta (Homo sapiens) (P49841 whole entry, looked up): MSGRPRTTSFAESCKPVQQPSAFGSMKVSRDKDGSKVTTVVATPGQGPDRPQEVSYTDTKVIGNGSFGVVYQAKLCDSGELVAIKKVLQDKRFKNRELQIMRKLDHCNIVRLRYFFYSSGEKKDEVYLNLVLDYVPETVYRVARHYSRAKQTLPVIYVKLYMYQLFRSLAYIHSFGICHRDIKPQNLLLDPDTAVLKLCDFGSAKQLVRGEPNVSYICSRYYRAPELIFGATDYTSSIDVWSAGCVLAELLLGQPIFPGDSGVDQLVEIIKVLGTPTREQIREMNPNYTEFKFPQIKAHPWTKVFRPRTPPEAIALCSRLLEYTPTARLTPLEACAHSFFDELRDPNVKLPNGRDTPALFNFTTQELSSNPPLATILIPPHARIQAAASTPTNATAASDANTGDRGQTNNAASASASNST
Sequence of Microtubule-associated protein tau (Homo sapiens) (P10636 whole entry): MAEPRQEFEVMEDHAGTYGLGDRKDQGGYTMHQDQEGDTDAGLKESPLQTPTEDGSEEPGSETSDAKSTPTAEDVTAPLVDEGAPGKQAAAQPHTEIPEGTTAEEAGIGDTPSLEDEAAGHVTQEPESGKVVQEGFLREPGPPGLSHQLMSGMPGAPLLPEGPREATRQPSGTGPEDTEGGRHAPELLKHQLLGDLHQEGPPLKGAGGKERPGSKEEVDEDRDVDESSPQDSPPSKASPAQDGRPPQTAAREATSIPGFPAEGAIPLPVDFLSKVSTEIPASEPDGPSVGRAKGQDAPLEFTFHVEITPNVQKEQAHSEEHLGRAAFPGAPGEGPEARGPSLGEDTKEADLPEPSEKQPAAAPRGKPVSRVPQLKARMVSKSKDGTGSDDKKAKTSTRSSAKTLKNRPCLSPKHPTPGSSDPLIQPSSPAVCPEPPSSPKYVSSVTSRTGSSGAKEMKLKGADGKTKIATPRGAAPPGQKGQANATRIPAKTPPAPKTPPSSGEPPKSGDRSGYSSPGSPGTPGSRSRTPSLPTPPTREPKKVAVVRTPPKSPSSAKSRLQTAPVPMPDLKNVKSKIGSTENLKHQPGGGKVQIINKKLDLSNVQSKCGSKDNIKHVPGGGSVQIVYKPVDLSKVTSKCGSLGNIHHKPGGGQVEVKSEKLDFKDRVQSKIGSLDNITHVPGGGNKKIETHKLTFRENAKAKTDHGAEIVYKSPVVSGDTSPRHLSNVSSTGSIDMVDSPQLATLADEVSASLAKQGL

In the case of `OCCC[C@@H]1C=C[C@@H]2OC(c3ccccc3)OC[C@H]2O1` (some centres not stated), the Activity [1] is reported as 29%, the Activity [2] is reported as 52% and the Activity [3] is reported as 12%. It also gave an Activity [4] of 82%.

Molecule `COc1ccc2[nH]cc(CCNC(C)=O)c2c1` [MELATONIN] has an Activity [1] of 28%.

In the case of `CC1(C)OC[C@H]2O[C@H](CCCO)C=C[C@@H]2O1`, the Activity [1] is reported as 5%, the Activity [2] is reported as 45% and the Activity [3] is reported as 6%. For the same molecule, the Activity [4] was 81%.

With `C=CC[C@@H]1C=C[C@H](O)[C@@H](CO)O1` the Activity [5] was “Active”, the Activity [1] was 30% and the Activity [2] was 45%. The Activity [3] was 15% and the Activity [4] was 72%.

For `OC[C@H](O)C[C@@H]1C=C[C@@H]2OC(c3ccccc3)OC[C@H]2O1` (some centres not stated), the Activity [5] was “Active”, the Activity [1] was 10% and the Activity [2] was 21%. For the same molecule, the Activity [3] was 29%, the Activity [4] was 40% and the Activity ([6]; filed as activator) was “Active”.

In the case of `CC1(C)OC[C@H]2O[C@H](C[C@H](O)CO)C=C[C@@H]2O1`, the inhibition [7] is reported as “Active”, the Activity [5] is reported as “Active” and the Activity [1] is reported as 16%. For the same molecule, the Activity [2] was 64%, the permeability [8] was “Permeable” and the Activity [9] was “Active”. For the same molecule, the Activity [3] was 20%, the inhibition [10] was “Active” and the Activity [4] was 72%. For the same molecule, the Activity [11] was “Active”, the Activity ([6]; filed as activator) was “Active” and the “fold change (FC)” value [12] was 2.4.

`C=CC[C@@H]1C=C[C@@H]2OC(c3ccccc3)OC[C@H]2O1` (some centres not stated) gave an Activity [1] of 26%, an Activity [2] of 49% and an Activity [3] of 15%. For the same molecule, the Activity [4] was 80%.

`O=C(OCCC[C@@H]1C=C[C@@H]2OC(c3ccccc3)OC[C@H]2O1)c1ccccc1` (some centres not stated) gave an Activity [1] of 7%, an Activity [2] of 47% and an Activity [3] of 8%. The Activity [4] was 72% and the Activity [6] was “inactive”.

With `OC[C@@H](O)C[C@@H]1C=C[C@@H]2OC(c3ccccc3)OC[C@H]2O1` (some centres not stated) the Activity [5] was “Active”, the Activity [1] was 27% and the Activity [2] was 54%. It also gave an Activity [3] of 13% and an Activity [4] of 73%.

With `C=CC[C@@H]1C=C[C@H](OC(C)=O)[C@@H](COC(C)=O)O1` the Activity [1] was 23%, the Activity [2] was 47% and the Activity [3] was 19%. It also gave an Activity [4] of 84%.

Molecule `O=C(OCCC[C@@H]1C=C[C@H](O)[C@@H](CO)O1)c1ccccc1` has an Activity [1] of 3%, an Activity [2] of 1% and an Activity [3] of 17%. For the same molecule, the Activity [4] was 20% and the Activity [6] was “inactive”.

For `C=CC[C@@H]1C=C[C@@H]2OC(C)(C)OC[C@H]2O1`, the Activity [1] was 63%, the Activity [2] was 50% and the Activity [3] was 8%. For the same molecule, the Activity [4] was 50%.

`CC12CC3CC(C)(C1)CC(N)(C3)C2` [MEMANTINE] showed an Activity [2] of 57%, an Activity [3] of 22% and an Activity [4] of 60%.

For `CC1(C)OC[C@H]2O[C@H](C[C@@H](O)CO)C=C[C@@H]2O1`, the Activity [5] was “Active”, the Activity [1] was 24% and the Activity [2] was 56%. It also gave an Activity [3] of 15% and an Activity [4] of 45%.

Work on `CC1(C)OC[C@H]2O[C@H](CCCOC(=O)c3ccccc3)C=C[C@@H]2O1` yielded an Activity [1] of 15%, an Activity [2] of 37% and an Activity [3] of 17%. For the same molecule, the Activity [4] was 69% and the Activity [6] was “inactive”.

Source: ChEMBL document CHEMBL5346913, “C-glycosides analogues of the okadaic acid central fragment exert neuroprotection via restoration of PP2A-phosphatase activity: A rational design of potential drugs for Alzheimer's disease targeting tauopathies” (Eur J Med Chem, 2023)
